pEC50, pIC50: −log10 of the molar value.
Experiments:
[1] = Inhibitory activity against Leishmania mexicana GAPDH; Inactive at 50 uM
[2] = In vitro inhibition of rabbit muscle GAPDH.; set-up: species or system Oryctolagus cuniculus
Procedure, shortened: (§1)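 Spectrophotometric assay at 23 °C in 0.10 M triethanolamine/HCl, pH 7.5. Enzyme starts the reaction and inhibitors are in 5% DMSO-d₆. Initial rates over 0–2 min are compared with control. IC50 comes from ≥5 concentrations, or is extrapolated from ≥3 concentrations when above 50 µM.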

NIH3T3 = assay: Effective concentration required to inhibit the growth of murine 3T3 fibroblasts; assay type: functional; conditions: Mus musculus, read-out: ED50 (the source's name)
[3] = biological target: Glyceraldehyde-3-phosphate dehydrogenase, glycosomal (Leishmania mexicana, UniProt Q27890); assay: Inhibitory activity against Leishmania mexicana GAPDH
Procedure, shortened: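 Spectrophotometric GAPDH assay at 23 °C in 0.10 M triethanolamine/HCl pH 7.5, read as NADH formation at 340 nm. Final: 5.0 mM MgSO4, 1.0 mM EDTA, 12.8 mM KH2PO4, 1.0 mM DTT, 1.0 mM NaN3, 0.45 mM NAD+, 1.87 mM fresh glyceraldehyde-3-phosphate, 5% DMSO-d6. Started with enzyme. Initial rates 0–2 min as % of control. IC50 from ≥5 concentrations (≤50 µM) or extrapolated from ≥3.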

[4] = In vitro inhibition of Trypanosoma cruzi GAPDH.; procedure, shortened: as §1
Trypanosoma brucei [5] = assay: (§2) Effective concentration required to block the growth of bloodstream Trypanosoma brucei; assay type: functional; conditions: read-out: ED50 (the source's name)
Procedure, shortened: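 Bloodstream-form strain 427 trypomastigotes are grown in HMI-9 with 10% FBS at 37 °C, 5% CO₂. Triplicate wells are seeded at 5 × 10³ parasites per well with serially diluted drug. Growth is read with Alamar Blue at 48 h. Assays were run twice.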

[6] = In vitro inhibition of Trypanosoma brucei GAPDH.; procedure, shortened: as §1
Trypanosoma cruzi = assay: Effective concentration required to inhibit the growth of mammalian stage of Trypanosoma cruzi grown in murine 3T3 fibroblasts; assay type: functional; conditions: read-out: ED50 (the source's name)
Procedure, shortened: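 Tulahuen strain stably carrying E. coli lacZ. Mammalian stages are cocultured with mouse 3T3 fibroblasts in RPMI 1640 with 10% FBS at 37 °C, 5% CO₂. Intracellular growth is followed by a colorimetric β-galactosidase read-out. Assays were run twice.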

Trypanosoma brucei [7] = assay: as §2; assay type: functional; conditions: read-out: ED50 (the source's name); remark: listed apart in the source
Procedure, shortened: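 Bloodstream-form strain 427 trypomastigotes grown in HMI-9 with 10% fetal bovine serum, penicillin and streptomycin at 37 °C, 5% CO2. Inoculum 5 × 10³ parasites per well, drug given in serial dilutions, triplicate wells. Growth read at 48 h with Alamar Blue, checked against hemacytometer counts. Assay run twice.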

Glyceraldehyde-3-phosphate dehydrogenase, glycosomal, sequence (Q27890 whole entry, looked up): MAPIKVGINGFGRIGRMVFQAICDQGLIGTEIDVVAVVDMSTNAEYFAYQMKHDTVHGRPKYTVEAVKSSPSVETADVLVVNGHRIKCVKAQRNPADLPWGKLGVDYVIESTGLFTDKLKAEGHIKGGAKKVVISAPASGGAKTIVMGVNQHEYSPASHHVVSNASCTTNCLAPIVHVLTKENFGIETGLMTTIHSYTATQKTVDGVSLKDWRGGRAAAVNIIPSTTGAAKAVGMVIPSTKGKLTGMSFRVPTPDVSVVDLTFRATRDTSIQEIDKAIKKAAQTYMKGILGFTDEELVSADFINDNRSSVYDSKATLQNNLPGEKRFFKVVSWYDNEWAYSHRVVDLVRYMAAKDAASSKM

For COc1cccc(C(=O)N[C@@H]2[C@H](O)[C@@H](CO)O[C@H]2n2cnc3c(NCc4c(OC)ccc5ccccc45)ncnc32)c1, the IC50 [1] was “Not Active”.
With COc1ccccc1C(=O)N[C@@H]1[C@H](O)[C@@H](CO)O[C@H]1n1cnc2c(NCc3cccc4ccccc34)ncnc21 the IC50 [1] was “Not Active”.
With O=C(N[C@@H]1[C@H](O)[C@@H](CO)O[C@H]1n1cnc2c(NCc3cccc4ccccc34)ncnc21)c1cc(Cl)cc(Cl)c1 the pIC50 [2] was less than 4.30, the pEC50 (NIH3T3) was 4.46 and the pIC50 [3] was 4.92. For the same compound, the pIC50 [4] was 4.12, the pEC50 (Trypanosoma brucei [5]) was 5.30 and the pIC50 [6] was 4.00. It also gave a pEC50 (Trypanosoma cruzi) of 5.15.
For CC(=O)Oc1ccccc1C(=O)N[C@@H]1[C@H](O)[C@@H](CO)O[C@H]1n1cnc2c(NCc3cccc4ccccc34)ncnc21, the IC50 [1] was “Not Active”.
With COc1cccc(C(=O)N[C@@H]2[C@H](O)[C@@H](CO)O[C@H]2n2cnc3c(NCc4cccc5ccccc45)ncnc32)c1O the IC50 [1] was “Not Active”.
For O=C(CC1CCCCC1)NC[C@H]1OC(n2cnc3c(NCc4cccc5ccccc45)ncnc32)[C@H](O)[C@@H]1O (some centres not stated), the IC50 [1] was “Not Active”.
For O=C(NC[C@H]1OC(n2cnc3c(NCc4cccc5ccccc45)ncnc32)[C@H](O)[C@@H]1O)C(c1ccccc1)c1ccccc1 (some centres not stated), the IC50 [1] was “Not Active”.
CC(=O)Oc1cc(OC(C)=O)cc(C(=O)N[C@@H]2[C@H](O)[C@@H](CO)O[C@H]2n2cnc3c(NCc4cccc5ccccc45)ncnc32)c1 gave a pIC50 [2] of less than 4.30, a pEC50 (NIH3T3) of less than 4.30 and a pIC50 [3] of 5.00. It also gave a pIC50 [4] of 4.92, a pEC50 (Trypanosoma brucei [5]) of less than 4.30 and a pIC50 [6] of 4.85. The pEC50 (Trypanosoma cruzi) was less than 4.30.
With O=C(N[C@@H]1[C@H](O)[C@@H](CO)O[C@H]1n1cnc2c(NCc3cccc4ccccc34)ncnc21)c1ccccc1O the IC50 [1] was “Not Active”.
With COc1cccc(C(=O)N[C@@H]2[C@H](O)[C@@H](CO)O[C@H]2n2cnc3c(NCc4cc(OC)cc5ccccc45)ncnc32)c1 the pIC50 [2] was less than 4.30, the pEC50 (NIH3T3) was less than 4.30 and the pIC50 [3] was 5.52. For the same compound, the pIC50 [4] was 4.92, the pEC50 (Trypanosoma brucei [5]) was 4.51 and the pIC50 [6] was 4.92. It also gave a pEC50 (Trypanosoma cruzi) of 4.70.
For COc1cccc(C(=O)N[C@@H]2[C@H](O)[C@@H](CO)O[C@H]2n2cnc3c(NCc4cccc5ccccc45)ncnc32)c1OC(C)=O, the IC50 [1] was “Not Active”.
With O=C(N[C@@H]1[C@H](O)[C@@H](CO)O[C@H]1n1cnc2c(NCc3cccc4ccccc34)ncnc21)c1ccccc1Cl the IC50 [1] was “Not Active”.
Compound N=C(N)c1ccc(OCCCCCOc2ccc(C(=N)N)cc2)cc1 [PENTAMIDINE] has a pIC50 [2] of less than 4.30 and a pEC50 (Trypanosoma brucei [7]) of 8.22.

Source: ChEMBL document CHEMBL1134510, “Adenosine analogues as selective inhibitors of glyceraldehyde-3-phosphate dehydrogenase of Trypanosomatidae via structure-based drug design” (J Med Chem, 2001)
